Data on 6 molecules can be found in ChEMBL document CHEMBL1155267, “Synthesis of novel bioactive derivatives of 3-(4-chlorophenyl)-2-hydrazino-5,6,7,8-tetrahydrobenzo(b)thieno[2,3-d]pyrimidine-4(3H)-ones” (2009).

Structures are written as SMILES.

The term ED50 denotes the midpoint of the dose-response relation.

Common to all, as to type: functional
Assay [1] deals with Mus musculus. In words: Anticonvulsant activity in Swiss albino mouse assessed as protection against PTZ-induced clonic convulsions at 10 mg/kg, ip administered after 30 mins PTZ challenge measured for 20 mins. Particulars: route intraperitoneal. The method in brief:
(§1)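 Groups of six mice got the test suspension in 1% CMC i.p. at the stated dose. After 30 min they received aqueous PTZ 85 mg/kg s.c. and were watched for 20 min for clonic convulsions. The result is the percentage of animals protected.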

Assay [2] deals with Mus musculus. In words: Anticonvulsant activity in Swiss albino mouse assessed as protection against PTZ-induced clonic convulsions at 9 mg/kg, ip administered after 30 mins PTZ challenge measured for 20 mins. Particulars: route intraperitoneal. The method in brief:
as §1

Assay [3] has as its system Mus musculus. The experiment in a line: Antidepressant activity in Swiss albino mouse at 5 mg/kg, ip after 60 mins by photoactometer method. Conditions: route intraperitoneal. The method in brief: (§2)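 Swiss albino mice of either sex, 25–40 g, six per group, acclimatised 10 min. Baseline photoactometer counts were taken over 10 min. Dosing was 5 mg/kg i.p. in 1% CMC, with each group serving as its own control. At 20 and 50 min animals entered the chamber, rested 10 min, then counts were taken for 10 min. % depression = (control − decrease in count)/control ×100. Mean ± SEM, n=6.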

Assay [4] concerns Mus musculus. In words: Skeletal muscle relaxant activity in Swiss albino mouse assessed as number of falls form rotarod at 5 mg/kg, ip after 30 mins by rotarod method relative to Diazepam. On the set-up: scale not given: the % may be the effect or the level left. Conditions: route intraperitoneal. The method in brief:
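Mice 25–40 g, six per group, were dosed at 5 mg/kg in 1% CMC, with each group serving as its own control. Falls per min on the Rotarod were recorded before dosing and 30 min after. % relaxation = (mean increase in falls − mean control)/mean control ×100. Mean ± SEM, n=6.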

Assay [5] has as its system Mus musculus. The experiment in a line: Antidepressant activity in Swiss albino mouse at 5 mg/kg, ip after 30 mins by photoactometer method. Particulars: route intraperitoneal. The method in brief: as §2
Assay [6] concerns Mus musculus. In words: Anticonvulsant activity in Swiss albino mouse assessed as protection against PTZ-induced clonic convulsions at 8 mg/kg, ip administered after 30 mins PTZ challenge measured for 20 mins. Particulars: route intraperitoneal. The method in brief:
as §1

For assay [7], the system named is Mus musculus. In words: Anticonvulsant activity in Swiss albino mouse assessed as protection against PTZ-induced clonic convulsions administered after 30 mins PTZ challenge measured for 20 mins. The method in brief: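 Mice (groups of six) got the test suspension in 1% CMC i.p., then 30 min later aqueous PTZ 85 mg/kg s.c. Clonic convulsions were watched for 20 min. The number of animals protected per group served as the percentage response for calculating ED50.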

The test system of assay [8] is Mus musculus. In words: Anticonvulsant activity in Swiss albino mouse assessed as protection against PTZ-induced clonic convulsions at 5 mg/kg, ip administered after 30 mins PTZ challenge measured for 20 mins. Conditions: route intraperitoneal. The method in brief:
as §1

The test system of assay [9] is Mus musculus. The experiment in a line: Anticonvulsant activity in Swiss albino mouse assessed as protection against PTZ-induced clonic convulsions at 6 mg/kg, ip administered after 30 mins PTZ challenge measured for 20 mins. Conditions: route intraperitoneal. The method in brief: as §1
The test system of assay [10] is Mus musculus. In words: Anticonvulsant activity in Swiss albino mouse assessed as protection against PTZ-induced clonic convulsions at 7 mg/kg, ip administered after 30 mins PTZ challenge measured for 20 mins. Conditions: route intraperitoneal. The method in brief:
as §1

In assay [11] the test system is Mus musculus. In words: Anticonvulsant activity in Swiss albino mouse assessed as protection against PTZ-induced clonic convulsions at 11 mg/kg, ip administered after 30 mins PTZ challenge measured for 20 mins. Particulars: route intraperitoneal. The method in brief:
as §1

Assay [12] deals with Mus musculus. The experiment in a line: Anticonvulsant activity in Swiss albino mouse assessed as protection against PTZ-induced clonic convulsions at 4 mg/kg, ip administered after 30 mins PTZ challenge measured for 20 mins. Particulars: route intraperitoneal. The method in brief:
as §1

For the molecule `CCc1nnc2n(-c3ccc(Cl)cc3)c(=O)c3c4c(sc3n12)CCCC4`, the Activity amounted to 100% with Mus musculus [1]; 66.66% in the assay with Mus musculus [2]; 83.92% in the assay on Mus musculus [3]; 105.49% in the assay on Mus musculus [4]; 71.42% with Mus musculus [5]; 33.33% in the assay on Mus musculus [6]. Besides, the 50% effective dose (ED50) in the assay with Mus musculus [7] stood at 8.5 mg/kg.

Turning to `O=c1c2c3c(sc2n2c(S)nnc2n1-c1ccc(Cl)cc1)CCCC3`, the Activity in the assay on Mus musculus [8] is 33.33%; in the assay on Mus musculus [9], 66.66%; with Mus musculus [3] it was 90%; in the assay on Mus musculus [4], 109.62%; in the assay with Mus musculus [5], 81.71%; with Mus musculus [10], 100%. Also, the 50% effective dose (ED50) in the assay on Mus musculus [7] was 5.5 mg/kg.

On to `Cc1nnc2n(-c3ccc(Cl)cc3)c(=O)c3c4c(sc3n12)CCCC4`, for which the Activity stood at 83.33% with Mus musculus [1]; 33.33% in the assay with Mus musculus [2]; 100% in the assay with Mus musculus [11]; 82.65% with Mus musculus [3]; 102.75% in the assay with Mus musculus [4]; 75.51% with Mus musculus [5]. Further, the ED50 in the assay on Mus musculus [7] amounted to 9.33 mg/kg.

With `Nc1nnc2n(-c3ccc(Cl)cc3)c(=O)c3c4c(sc3n12)CCCC4`, the Activity was 16.66% in the assay with Mus musculus [9]; 88.78% with Mus musculus [3]; 107.52% in the assay with Mus musculus [4]; 82.24% with Mus musculus [5]; 66.66% in the assay with Mus musculus [10]; 100% with Mus musculus [6]. In addition, the ED50 with Mus musculus [7] was 6.73 mg/kg.

In the case of `CN1C(=O)CN=C(c2ccccc2)c2cc(Cl)ccc21` [DIAZEPAM], the Activity in the assay on Mus musculus [3] came to 89.32%; in the assay on Mus musculus [5], 85.43%. The 50% effective dose (ED50) with Mus musculus [7] worked out at 1.18 mg/kg.

On to `CCCc1nnc2n(-c3ccc(Cl)cc3)c(=O)c3c4c(sc3n12)CCCC4`, for which the Activity in the assay with Mus musculus [8] was determined as 83.33%; with Mus musculus [12] it was 16.66%; in the assay with Mus musculus [9], 100%; with Mus musculus [3], 90.4%; with Mus musculus [4], 116.62%; in the assay on Mus musculus [5] it was 78.78%. Also, the ED50 with Mus musculus [7] was 4.4 mg/kg.
